Laboratory results from ChEMBL document CHEMBL1141490, “Synthesis and evaluation of PSSRI-based inhibitors of Staphylococcus aureus multidrug efflux pumps” (Bioorg Med Chem Lett, 2008).
Values after ≈ are worked out from the molar mass of the structure shown.

Tests used:
Staphylococcus aureus [1] = experiment: Inhibition of NorA-mediated efflux in Staphylococcus aureus K2361; format: functional, organism-based
Staphylococcus aureus [2] = experiment: Inhibition of MepA-mediated efflux in Staphylococcus aureus K2886; format: functional, organism-based
Procedure, shortened: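 Efflux from MepA-overexpressing S. aureus K2886, done in duplicate. Reported as mean total efflux over a 5 min time course.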

Staphylococcus aureus [3] = experiment: Antimicrobial activity against Staphylococcus aureus K1902; format: functional
Staphylococcus aureus [4] = experiment: Antimicrobial activity against Staphylococcus aureus K2361 over expressing NorA efflux pump; format: functional
Staphylococcus aureus [5] = experiment: Antimicrobial activity against Staphylococcus aureus K2885; format: functional
Staphylococcus aureus [6] = experiment: Antimicrobial activity against Staphylococcus aureus K2886 over expressing MepA efflux pump; format: functional
Pseudomonas aeruginosa [7] = experiment: Antimicrobial activity against Pseudomonas aeruginosa K3082; format: functional
Pseudomonas aeruginosa [8] = experiment: Antimicrobial activity against Pseudomonas aeruginosa K2184 over expressing MexB efflux pump; format: functional
Escherichia coli [9] = experiment: Antimicrobial activity against Escherichia coli K2201; format: functional
Staphylococcus aureus [10] = experiment: Inhibition of NorA efflux pump in Staphylococcus aureus K2361 at 0.50 assessed as fold reduction in ethidium bromide minimum inhibitory concentration; format: functional; parameters: concentration or dose not given beside the values
Staphylococcus aureus [11] = experiment: Inhibition of NorA efflux pump in Staphylococcus aureus K2361 at 1.58 uM MIC assessed as fold reduction in ethidium bromide minimum inhibitory concentration; format: functional
Staphylococcus aureus [12] = experiment: Inhibition of MepA efflux pump in Staphylococcus aureus K2886 at 1.58 uM MIC assessed as fold reduction in ethidium bromide minimum inhibitory concentration; format: functional
Escherichia coli [13] = experiment: Antimicrobial activity against Escherichia coli K2203 over expressing AcrB efflux pump
Staphylococcus aureus [14] = experiment: Inhibition of MepA efflux pump in Staphylococcus aureus K2886 at 1/2 MIC assessed as fold reduction in ethidium bromide minimum inhibitory concentration
Staphylococcus aureus [15] = experiment: Inhibition of NorA efflux pump in Staphylococcus aureus K2361 at 8.32 uM assessed as fold reduction in ethidium bromide minimum inhibitory concentration; format: functional
Staphylococcus aureus [16] = experiment: Inhibition of MepA efflux pump in Staphylococcus aureus K2886 at 4.16 uM assessed as fold reduction in ethidium bromide minimum inhibitory concentration; format: functional
Staphylococcus aureus [17] = experiment: Inhibition of NorA efflux pump in Staphylococcus aureus K2361 at 0.79 uM MIC assessed as fold reduction in ethidium bromide minimum inhibitory concentration; format: functional
Procedure, shortened: (§1)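 Ethidium bromide MIC was determined for the pump-expressing S. aureus strain, alone and with the efflux inhibitor added at 1/4 or 1/2 of the inhibitor's own MIC against that strain. Potentiation is expressed as fold lowering of the ethidium bromide MIC. Parent strains SA-K1902 and SA-K2885 were tested in the same way at 1/2 MIC.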

Staphylococcus aureus [18] = experiment: Inhibition of MepA efflux pump in Staphylococcus aureus K2886 at 0.39 uM assessed as fold reduction in ethidium bromide minimum inhibitory concentration; format: functional; procedure, shortened: as §1
Staphylococcus aureus [19] = experiment: Inhibition of MepA efflux pump in Staphylococcus aureus K2886 at 0.50 uM assessed as fold reduction in ethidium bromide minimum inhibitory concentration; format: functional
Staphylococcus aureus [20] = experiment: Inhibition of NorA efflux pump in Staphylococcus aureus K2361 at 8.21 uM MIC assessed as fold reduction in ethidium bromide minimum inhibitory concentration; format: functional
Staphylococcus aureus [21] = experiment: Inhibition of MepA efflux pump in Staphylococcus aureus K2886 at 4.1 uM MIC assessed as fold reduction in ethidium bromide minimum inhibitory concentration; format: functional

Compound | IC50 (Staphylococcus aureus [1]) [µM] | IC50 (Staphylococcus aureus [2]) [µM] | MIC (Staphylococcus aureus [3]) [µg/mL] | MIC (Staphylococcus aureus [4]) [µg/mL] | MIC (Staphylococcus aureus [5]) [µg/mL] | MIC (Staphylococcus aureus [6]) [µg/mL] | MIC (Pseudomonas aeruginosa [7]) [µg/mL] | MIC (Pseudomonas aeruginosa [8]) [µg/mL] | MIC (Escherichia coli [9]) [µg/mL] | Fold change (Staphylococcus aureus [10]) | further results
Fc1ccc([C@@H]2CCNC[C@H]2CNc2ccccc2)cc1 | > 50 | – | – | – | – | – | – | – | – | – | –
Fc1ccc([C@@H]2CCNC[C@H]2COc2ccccc2)cc1 | 22 | – | – | – | – | – | – | – | – | – | –
Fc1ccc([C@@H]2CCNC[C@H]2COc2cc(Br)ccc2Cl)cc1 | < 10 | 13 | 12.5 (≈ 31.4 µM) | 12.5 (≈ 31.4 µM) | 6.25 (≈ 15.7 µM) | 6.25 (≈ 15.7 µM) | 100 (≈ 251 µM) | 100 (≈ 251 µM) | 25 (≈ 62.7 µM) | 32 | Fold change (Staphylococcus aureus [17]): 4; Fold change (Staphylococcus aureus [18]): 4; MIC (Escherichia coli [13]): 50 µg/mL (≈ 125 µM); Fold change (Staphylococcus aureus [14]): 8
Fc1ccc([C@@H]2CCNC[C@H]2CSc2ccccc2)cc1 | 18 | – | – | – | – | – | – | – | – | – | –
Fc1ccc([C@@H]2CCNC[C@H]2COc2ccc3c(c2)OCO3)cc1 [PAROXETINE] | 15 | < 10 | – | – | – | – | – | – | – | – | –

Continued, in another order:

IC50 (Staphylococcus aureus [1]) [µM] | IC50 (Staphylococcus aureus [2]) [µM] | MIC (Staphylococcus aureus [3]) [µg/mL] | MIC (Staphylococcus aureus [4]) [µg/mL] | MIC (Staphylococcus aureus [5]) [µg/mL] | MIC (Staphylococcus aureus [6]) [µg/mL] | MIC (Pseudomonas aeruginosa [7]) [µg/mL] | MIC (Pseudomonas aeruginosa [8]) [µg/mL] | MIC (Escherichia coli [9]) [µg/mL] | Compound | Fold change (Staphylococcus aureus [10]) | further results
> 50 | – | – | – | – | – | – | – | – | c1ccc(SC[C@H]2CCCNC2)cc1 | – | –
< 10 | 20 | 25 (≈ 63.3 µM) | 25 (≈ 63.3 µM) | 25 (≈ 63.3 µM) | 25 (≈ 63.3 µM) | 100 (≈ 253 µM) | 100 (≈ 253 µM) | 100 (≈ 253 µM) | Fc1ccc([C@@H]2CCNC[C@H]2/C=C/c2cc(Br)ccc2Cl)cc1 | 64 | Fold change (Staphylococcus aureus [11]): 16; Fold change (Staphylococcus aureus [12]): 4; MIC (Escherichia coli [13]): 100 µg/mL (≈ 253 µM); Fold change (Staphylococcus aureus [14]): >32
> 50 | – | – | – | – | – | – | – | – | COc1ccc(OC[C@H]2CCCNC2)cc1 | – | –
45 | < 10 | 100 (≈ 333 µM) | 100 (≈ 333 µM) | 100 (≈ 333 µM) | 50 (≈ 166 µM) | 100 (≈ 333 µM) | 100 (≈ 333 µM) | 50 (≈ 166 µM) | Clc1ccc(Br)cc1/C=C/[C@H]1CCCNC1 | >128 | Fold change (Staphylococcus aureus [15]): 64; Fold change (Staphylococcus aureus [16]): 4; MIC (Escherichia coli [13]): 100 µg/mL (≈ 333 µM); Fold change (Staphylococcus aureus [14]): 16
> 50 | – | – | – | – | – | – | – | – | c1ccc(OC[C@H]2CCCNC2)cc1 | – | –
> 50 | – | – | – | – | – | – | – | – | c1ccc(NC[C@H]2CCCNC2)cc1 | – | –
40 | < 10 | 100 (≈ 328 µM) | > 100 | 100 (≈ 328 µM) | > 100 | 100 (≈ 328 µM) | 100 (≈ 328 µM) | 100 (≈ 328 µM) | Clc1ccc(Br)cc1OC[C@H]1CCCNC1 | 64 | Fold change (Staphylococcus aureus [19]): 8; Fold change (Staphylococcus aureus [20]): 16; Fold change (Staphylococcus aureus [21]): 2
